Active and inactive are the calls of the source.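 Rule for the calls, unless noted: active = GFP response above 150% of the DMSO level; inconclusive = fewer than 70 events counted for a yeast strain; inactive = the rest.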
Assays:
[1] = hit retest on RPL19A-GFP reporter strain – cell-based, S. cerevisiae, flow cytometry, cherry picks, mother/daughter gates, confirmation (AID 2270;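 active = GFP response below 50% of the DMSO control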); conditions: 3 h, at 10 µM, stronger effect = lower value, 100 = same GFP as DMSO wells
[2] = yeast TOR pathway reporter LAP4-GFP change – cell-based, cherry picks, flow cytometry, mother/daughter gates, confirmation (AID 2271;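 active = GFP response above 150% of the DMSO control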;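 note: ratio of sample to DMSO plate mean so 100% equals DMSO level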); conditions: S. cerevisiae LAP4-GFP strain, 3 h, at 10 µM, stronger effect = higher value, 100 means same as DMSO control
Method in brief: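 material = Alexa 633-stained baker's yeast GFP-fusion strain | amount = 0.2 OD600 cells | schedule = 30 °C, 3 h compound incubation, rotating | signal = GFP by flow cytometry | measure = per-gate (all, mother, daughter) GFP response vs DMSO | controls = positive rapamycin (400 ng/mL), negative DMSO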

[3] = TOR pathway reporter MEP2-GFP, retest of hits – S. cerevisiae, flow cytometry GFP, cherry picks, confirmation (AID 2272;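 active = GFP response above 150% of the DMSO control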;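 note: ratio of well signal to plate DMSO mean so 100% equals DMSO level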); conditions: S. cerevisiae MEP2-GFP strain, 3 h, at 10 µM, stronger effect = higher value
[4] = yeast AGP1-GFP fluorescence change, single-dose – cell-based, flow cytometry, S. cerevisiae, cherry picks, confirmation (AID 2273);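 note: median GFP channel fluorescence over the whole cell population gate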; conditions: S. cerevisiae AGP1-GFP strain, 3 h, at 10 µM
[5] = TOR pathway CIT2 reporter hit retest – S. cerevisiae, GFP fusion, cherry picks, mother/daughter gates, confirmation (AID 2274); conditions: S. cerevisiae CIT2-GFP strain, flow cytometry, 3 h, at 10 µM, stronger effect = higher value
[6] = measured here: daughter cell gate
[7] = measured here: mother cell gate
[8] = measured here: daughter cell gate response
[9] = measured here: mother cell gate response

SMILES	GFP response vs DMSO [1]	GFP response vs DMSO [1, 6]	GFP response vs DMSO [1, 7]	GFP response relative to DMSO [2]	GFP response relative to DMSO [2, 8]	GFP response relative to DMSO [2, 9]	GFP response vs DMSO [3]	GFP response, % of DMSO [4]	GFP response, % of DMSO [5]	GFP response, % of DMSO [5, 6]	GFP response, % of DMSO [5, 7]
COc1cc(CCN2C(=O)c3cccc4cccc(c34)C2=O)c(S(=O)(=O)NCCCO)cc1OC	99.1% (inactive)	98.5%	99.7%	95.3% (inactive)	96.5%	94.6%	99.5% (inactive)	93.6% (inactive)	95% (inactive)	96.4%	93.3%
Cc1nn(Cc2ccc(Cl)cc2)c(=O)n1N(C)c1ncc(C(F)(F)F)cc1Cl	96% (inactive)	98.1%	97.2%	96.7% (inactive)	97.6%	95.1%	96.2% (inactive)	95.4% (inactive)	99.7% (inactive)	101%	98.5%
C/C(=N\NC(=O)c1nonc1N)c1cccs1	98.2% (inactive)	98.8%	98.1%	102% (inactive)	99.3%	100%	99.5% (inactive)	94.5% (inactive)	99.3% (inactive)	98.3%	98%
O=C(c1ccccn1)c1conc1C(=O)c1ccc(Br)cc1	98.2% (inactive)	93.9%	102%	204% (active)	159%	213%	153% (inactive)	105% (inactive)	139% (inactive)	126%	147%
COc1ccc(Br)cc1/C=C/C(=O)c1ccc(NC(C)=O)cc1	100% (inactive)	98.4%	97.7%	89.4% (inactive)	89.8%	92.3%	101% (inactive)	98.6% (inactive)	98.6% (inactive)	101%	96%
O=C(Nc1cccnc1)c1ccc(-c2ccc(Cl)cc2)o1	97.2% (inactive)	93.9%	97.7%	101% (inactive)	100%	103%	97.8% (inactive)	94.1% (inactive)	100% (inactive)	98.1%	99.8%
O=[N+]([O-])c1cc(C(F)(F)F)ccc1Sc1ccccn1	102% (inactive)	101%	101%	97.4% (inactive)	98.7%	98.3%	102% (inactive)	99.2% (inactive)	104% (inactive)	103%	103%
Nc1ccc(S(=O)(=O)c2ccccc2)nc1	103% (inactive)	104%	104%	99.8% (inactive)	98.7%	99.3%	104% (inactive)	95.7% (inactive)	95.2% (inactive)	94.8%	94.4%
O=[N+]([O-])c1ccc(S(=O)(=O)c2cccc(C(F)(F)F)c2)nc1	81.9% (inactive)	92.5%	75%	240% (active)	180%	221%	157% (inactive)	122% (inactive)	128% (inactive)	149%	110%
COCCCNC(=O)c1ccc2c3c(onc13)-c1ccccc1C2=O	96.3% (inactive)	102%	92.9%	132% (inactive)	126%	137%	102% (inactive)	83.6% (inactive)	96.5% (inactive)	103%	90.2%
O=[N+]([O-])c1ccccc1OCCOc1ccccc1[N+](=O)[O-]	103% (inactive)	101%	100%	106% (inactive)	101%	101%	102% (inactive)	106% (inactive)	105% (inactive)	103%	98.5%
c1ccc(Cn2ncc3ccccc32)cc1	100% (inactive)	101%	101%	94.2% (inactive)	92.2%	93.6%	99.5% (inactive)	96.2% (inactive)	97.8% (inactive)	98.3%	96.8%
O=C(Nc1nc(-c2ccccc2)cs1)c1cccs1	99.7% (inactive)	94.2%	101%	101% (inactive)	100%	106%	93.5% (inactive)	86.9% (inactive)	97.8% (inactive)	94.8%	98.7%
COC(=O)c1ccc2nc(Nc3nc4ccc(F)cc4s3)sc2c1	101% (inactive)	101%	102%	81.8% (inactive)	84.8%	86%	97.8% (inactive)	97% (inactive)	108% (inactive)	105%	109%
O=c1[nH]c(CCl)nc2cc(-c3ccc(Cl)cc3)sc12	95.8% (inactive)	94.4%	98.5%	101% (inactive)	99.1%	100%	107% (inactive)	96.5% (inactive)	93% (inactive)	92%	78.5%
C/C(=N\NC(=O)c1c(Br)c(C)nn1C)c1cccc(NC(=O)C2CCC2)c1	100% (inactive)	101%	102%	101% (inactive)	97.9%	101%	102% (inactive)	106% (inactive)	99.3% (inactive)	98.3%	99.1%
Cc1ccc(-c2nnc(NC(=O)c3ccc([N+](=O)[O-])o3)o2)c(C)c1	101% (inactive)	99.3%	99.8%	161% (active)	133%	160%	108% (inactive)	92.3% (inactive)	95.8% (inactive)	99.3%	91.5%
COc1ccc(NC(=O)CCN2CCN(S(=O)(=O)c3cc(Cl)ccc3OC)CC2)cc1	99% (inactive)	97.8%	94.3%	99.8% (inactive)	98.2%	96.2%	101% (inactive)	105% (inactive)	102% (inactive)	100%	102%
Oc1ccc(-c2csc(-c3ccccc3)n2)cc1O	97% (inactive)	93.2%	96.5%	124% (inactive)	120%	129%	101% (inactive)	96% (inactive)	93.4% (inactive)	93.7%	90.8%
O=C(C1CCN(Cc2nc(Cc3cccc(F)c3)no2)CC1)N1CCOCC1	99.5% (inactive)	99%	99.8%	96.2% (inactive)	100%	97.2%	100% (inactive)	103% (inactive)	100% (inactive)	99.7%	102%
COc1ccc(N=Nc2ccc(O)c3ncccc23)cc1	99.5% (inactive)	100%	98.8%	199% (active)	189%	200%	116% (inactive)	94.5% (inactive)	109% (inactive)	113%	103%
Cc1ccccc1OCC(=O)NNC(=S)NC(=O)c1ccco1	122% (inactive)	111%	118%	147% (inactive)	135%	137%	129% (inactive)	110% (inactive)	125% (inactive)	122%	112%
COc1ccc(CNC(=O)c2nc(S(=O)(=O)Cc3ccccc3)ncc2Cl)cc1	102% (inactive)	104%	101%	107% (inactive)	107%	108%	116% (inactive)	103% (inactive)	106% (inactive)	106%	105%

From PubChem BioAssay
